We go through 48 sequences from the EternaBench riboswitch data.

In this series the test system is MS2 coat protein. Description: apparent Kd, MS2 coat protein; higher = weaker binding; RNA-MaP array; FMN 200 µM where present. In a few lines:
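The apparent Kd is reported as the median of filtered per-cluster binding-curve fits. To get these curves, designs transcribed by stalled E. coli RNA polymerase on Illumina sequencing-chip clusters were titrated with SNAP-549-labelled MS2 coat protein from 0.7 or 1.5 nM, doubling to 3 µM. Titrations were run without and then with constant ligand in 100 mM Tris-HCl pH 7.5, 80 mM KCl, 4 mM MgCl2, BSA, DTT, yeast tRNA and Tween-20, and green signal was normalised to red-channel RNA signal and control-cluster median Fmax.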

The mark [1] stands for this setting: designed as: OFF switch for flavin mononucleotide, no ligand.
The mark [2] stands for this setting: ligand present: flavin mononucleotide, designed as: OFF switch for flavin mononucleotide.
Where [3] appears, read: designed as: ON switch for flavin mononucleotide, no ligand.
Where [4] appears, read: ligand present: flavin mononucleotide, designed as: ON switch for flavin mononucleotide.

Usually apparent Kd stands for the concentration giving half-maximal binding under the conditions of the assay. Consider “AUCGUGCAGCUUUGCUGUACGCGUACAUGAGGAUCACCCAUGUAGGAUAUGGUACGCUUUGCGUGCUAGAAGGAUAUGGAGAGG”, for which the “apparent Kd” value worked out at 16.9 nM under setting [1] and 21.1 nM under setting [2].

Regarding “GACCGCGAGGAAGGAUAUGGAGCCUUAAAGGCUCCAGAAGGUCCAUAAAGGACAUGAGGAUCACCCAUGUGGUGAGAAGCGGUC”, the “apparent Kd” value by setting is: under setting [3], 1720 nM; under setting [4], 201 nM. With “GGUUGUCAUAGUCAUCCUUUCCGUACAUGAGGAUCACCCAUGUAGGAUAUGCUACUCACAGUGUGGCAGAAGGGCGUGUGUCUU”, the “apparent Kd” value under setting [2] is 19.4 nM. In the case of “UUGCCUCAGAACAUGAGGAUCACCCAUGUGCUGUGGGCAACAUAGGAUAUGAUGGUAUUAUACCGUCAGAAGGAUGAUGGUACU”, the “apparent Kd” value under setting [3] worked out at 5.34 nM and the “apparent Kd” value under setting [4] was 5.06 nM. For “UGUUGUAUUACAGGAUAUCUAUUAUUUUUAUUUAGAGAAGGGUAUUCACAUGAGGAUCACCCAUGUAUAUACGAGGAAGUUGUG”, in that order: 52.6 nM and 58.9 nM.

On to “UCAUGUUAAGGAUAUACAUGAGGAUCACCCAUGUUUGUUCAAAAUCUUAGAUCCCAAUGUAGAAGGUGGCUGUA”, for which the “apparent Kd” value by setting is: under setting [1], 75.8 nM; under setting [2], 75.4 nM.

With “UAAUAAAGUGUGAGGAUAUGCUGGUCCUUAGAUCAGCAGAAGGCACAUGAGGAUCACCCAUGUAAUAUAUAAAU”, the “apparent Kd” value under setting [1] was 40 nM and the “apparent Kd” value under setting [2] was 281 nM. For “AGAGAAUAGUCAGGAUAUGAGAAUAGAUAGAGCUCAGAAGGGACACAUGAGGAUCACCCAUGUGAAGUCUUGAGGCUGCGUGGA”, in that order: 14.8 nM and 14.2 nM. For “GACGUGUGAGGAUAUCCGAUGCCGGUCCGGAAGGUUCGGGUGGAGAAGGCACAUGAGGAUCACCCAUGUGUAAG”, in that order: 18 nM and 26.5 nM. Regarding “GGGCCCGGAGGAUAUACAAUCCCGGGUUGAAAGGCCCGGGUACAUGAGGAUCACCCAUGUAGAAGGUUGGGCCC”, the “apparent Kd” value is 14.2 nM under setting [1] and 17.3 nM under setting [2]. For “UGUCGGAGCAGAGGAUAUUACAUGAGGAUCACCCAUGUAUGAACCAAUAGCUGGAAACAGCAAUGUAAGAAGGCUGCUCCAACA”, in that order: 12.3 nM and 149 nM. As for “GGCUGCGUUGUGAAGGAUAUCCGCGUCUGGACAUGAGGAUCACCCAUGUAUGCUUGGAUCAUGCCGGAGAAGGUCACGAAUGAUU”, the “apparent Kd” value reads like this: under setting [3], 34.3 nM; under setting [4], 17 nM. For “GGGUACAUCGGAGGAUAUCAUGUAAAUACAUGAGGAUCACCCAUGUCGAUGGAGCCAUCGGAGAUUGAGAAGGCCGAUGUACCG”, in that order: 14.3 nM and 5.63 nM. Take “CACCGUUACAGAGGAUAUGAUACAUGAGGAUCACCCAUGUAAUAAAUGAGAAUUUCGAAUGUACCUCAGAAGGCUGGAACCGGC”: the “apparent Kd” value runs as follows: under setting [1], 40.4 nM; under setting [2], 83.2 nM. For “GUCAGCUCGUGAGGAUAUACAACACUGCUUCGGCGGUGUAUUAAGAUCACAUGAGGAUCACCCAUGUAGAAGGCACGAGCUGAU”, in that order: 13.1 nM and 249 nM.

Take “CGGCCCUAUCGAGGAUAUAAGUCUAGGACAUGAGGAUCACCCAUGUAUGUCUUAGAAGGCGAUAGGGCCAGCCUGUUACAGGCA”: the “apparent Kd” value reads like this: under setting [3], 29.7 nM; under setting [4], 6.23 nM.

With “AUUAUUAAGUUAGGAUAUAGUAAAAUGAUUUAGUUAGAAGGAGCUCACAUGAGGAUCACCCAUGUAAGAGGAUCACCCAUGUAU”, the “apparent Kd” value runs as follows: under setting [1], 23.8 nM; under setting [2], 15.6 nM. With “AAGAACAACCAGAAGGCAAGGCAAACAUGAGGAUCACCCAUGUAAUAUUUGAGGAUAUGGGUUCGACGUGGUCUAAAGUCAGGU”, the “apparent Kd” value runs as follows: under setting [3], 120 nM; under setting [4], 14.1 nM. For “AACAUGGUACAGAAGGGCAAUUUAUUUAAUUAUUAUUUAGAACAGCAUUGCAGGAUAUGUUUAACAUGAGGAUCACCCAUGUAC”, in that order: 70.4 nM and 13.8 nM. With “AAUAACAGAGGAUAUACUAUUUUAUGUGUUUAUUGUUUUAAACAUGAGGAUCACCCAUGUAGAAGGCUGAGUAA”, the “apparent Kd” value was found to be 42.2 nM under setting [1] and 59.8 nM under setting [2]. As to “AUUUUAUAAUAGAAGGAAGACUUCAUGAGGAUCACCCAUGUGUUGGUACUUAGGAUAUGUAAUAACAUGAGGAUCACCCAUGUC”, the “apparent Kd” value under setting [3] worked out at 25.6 nM and the “apparent Kd” value under setting [4] was 26.1 nM. As to “AAAUCAGUAGGAUAUACGAUUUUAUGCUAGAUAGAGGAGCCACAUGAGGAUCACCCAUGUAGAAGGACUAGAUA”, the “apparent Kd” value under setting [1] stood at 17.1 nM and the “apparent Kd” value under setting [2] is 19.9 nM. For “CGUGCGUAUGUGAGGAUAUGCUGGUCCUUGGAUCGGCAGAAGGCACAUGAGGAUCACCCAUGUGGUGUCGUUCG”, in that order: 219 nM and 31.6 nM. “AGACUGCGUAGAAUUAGCAGCCGACAGGAUAUGACAUGAGGAUCACCCAUGUGAACUACAAAGGAUCAGAAGGGUCACGACACA”: the “apparent Kd” value runs as follows: under setting [1], 20.1 nM; under setting [2], 24.4 nM. For “AUAUUGUGAGGAUAUGAACUUAGUAUCGAAAGAUACUAAGAUCAGAAGGCACAUGAGGAUCACCCAUGUUUCUC”, in that order: 77.5 nM and 402 nM. Consider “AGCUACGUUUCGUAGCAGUGUCAUCGAGAAGGCCCUGACAUGAGGAUCACCCAUGUUGUUACAUGGGAGGAUAUCGAUGAUACG”, for which the “apparent Kd” value stood at 12.2 nM under setting [3] and 4.68 nM under setting [4]. With “CUCUUGUAAGGAUAUGACUACAUAAAAAAAAAAAAAUGUAGUCAGAAGGUACAUGAGGAUCACCCAUGUACUAA”, the “apparent Kd” value runs as follows: under setting [1], 20.9 nM; under setting [2], 22.1 nM. As for “CUGUGAGGGAUCCAGAAUUACAACAUGAGGAUCACCCAUGUACAGGAUAUAGGGUUGAUAGGCGCCUAGAAGGGUAUGAUCACG”, the “apparent Kd” value reads like this: under setting [1], 632 nM; under setting [2], 584 nM.

On to “GCAUCACAUGAGGAUCACCCAUGUCUUCGGAGUCGAGGAUAUGGUCACUGUAAACAGUGGCCAGAAGGCGAGAUGC”, for which the “apparent Kd” value was 48.1 nM under setting [3] and 31.6 nM under setting [4]. For “GCUAGAAGCGUGAAAUAUCACAUGAGGAUCACCCAUGUGACACAGGAUAUAACAAUAUCAGAAGGUUAGAAGGGUGAACACGCC”, in that order: 119 nM and 32.9 nM. For “UUUAUAAAUUAGAAGGCGAGAUGAAUUACAAUAGACAUGAGGAUCACCCAUGUGUACCCAUGUUUUGAGGAUAUAGUCAUAUAU”, in that order: 743 nM and 585 nM. For “AUUGGUGAGUAGAAGGUACGAUAUUAGUUAUAGUAAGGAUAUACUAACAUGAGGAUCACCCAUGUAUAAAUGGAUAAAUUAUCU”, in that order: 11.7 nM and 8.98 nM. For “AUAGCUGGGAAGUAAACUCGUGCGGCAGAAGGGUGAUACUGGACAUGAGGAUCACCCAUGUGCACACAGGAUAUGCCCGCGAGC”, the “apparent Kd” value was found to be 207 nM under setting [3] and 35 nM under setting [4]. Turning to “GAAUAGGACAGAGGAUAUACGUGCUAGAGAUACUAGCAAAAUUUCCUCACAUGAGGAUCACCCAUGUAGAAGGCUGUCCUAUCG”, the “apparent Kd” value runs as follows: under setting [1], 18.5 nM; under setting [2], 394 nM. For “UAAUUAAGUGUGAGGAUAUGCUGGUCCUUGGAUCAGCAGAAGGCACAUGAGGAUCACCCAUGUAAUUUAUUUAU”, in that order: 85.1 nM and 328 nM.

Consider “CACUGCAUGUAAGGAUAUCGACUGGAUAACAGUCGAGAAGGUACAUGAGGAUCACCCAUGUAAGCAGUGAAUAAUAAUAAUAAU”, for which the “apparent Kd” value by setting is: under setting [1], 13.2 nM; under setting [2], 25.2 nM. On to “UGGUACUAGGGAGGAUAUGGGAAGAUACAUGAGGAUCACCCAUGUUUAAGAAUGCCGAUAGGCAACUAGAAGGCCCUAGUACCU”, for which the “apparent Kd” value runs as follows: under setting [3], 406 nM; under setting [4], 18.7 nM. Regarding “GCGUAUUAGGUGUAGCUAGACAUUCAAGAAGGGUGAAGAACAUGAGGAUCACCCAUGUAGUUUUUACAGGAUAUUGAUUUACGC”, the “apparent Kd” value under setting [3] was 269 nM and the “apparent Kd” value under setting [4] amounted to 14.9 nM. With “UAUAUACAUGAGGAUCACCCAUGUCAGGAUAUGCGCCGAUUAUAUACAUAAGAUCGGUGCAGAAGGGACACUAA”, the “apparent Kd” value is, setting by setting: under setting [1], 35.5 nM; under setting [2], 67.2 nM. With “CGGUACAUCGGAGGAUAUCAUGUAAAUACAUGAGGAUCACCCAUGUCGAUGGAGACAUCGGAGAUUGAGAAGGCCGAUGUACCG”, the “apparent Kd” value under setting [3] amounted to 186 nM and the “apparent Kd” value under setting [4] came out at 9.27 nM.

Take “UCGGCGCGAGGAUAUACGUUUGCGCGUUUUCGUUUGCGCGUACAUGAGGAUCACCCAUGUAGAAGGCGCGCGGC”: the “apparent Kd” value runs as follows: under setting [1], 13.1 nM; under setting [2], 13.4 nM. On to “AACCUGAUAGUGAGGAUAUCGGCGACGACAAGUCACGAGAAGGCACAUGAGGAUCACCCAUGUGAUAAAAUAAA”, for which the “apparent Kd” value under setting [1] was 20.4 nM and the “apparent Kd” value under setting [2] was 42.1 nM.

Regarding “AAAAAACAUGAGGAUCACCCAUGUGAGGAUAUCGAAAAGUCAAAGAAAAAGACGAAAACGAGAAGGCACAAAAA”, the “apparent Kd” value came to 53.8 nM under setting [1] and 65.8 nM under setting [2]. In the case of “AGAUCGAUUGUGAGGAUAUUGACCGGACGACCCAUCGAGAAGGCACAUGAGGAUCACCCAUGUGAGUCGGUUUA”, the “apparent Kd” value reads like this: under setting [1], 14.9 nM; under setting [2], 18.2 nM. For “CCUAUGUGAGGAUAUGGUGUUGGCCACAGGGAAAAGGUCCUCCAGAAGGCACAUGAGGAUCACCCAUGUCGUGG”, in that order: 116 nM and 127 nM.

Regarding “AUCAGCUUGACAGGAUAUACAUCACUGCGAAAGCAGUGUAUCUUAAUAACAUGAGGAUCACCCAUGUAGAAGGGUCGAGCUGAU”, the “apparent Kd” value came out at 18.4 nM under setting [1] and 32.6 nM under setting [2]. For “CUGUGUGACCGAGGAUAUAGACAUGAGGAUCACCCAUGUACGCCCAUCCAUGAAAGGUCCGUCGUCUAGAAGGCGGAGGCAAUG”, in that order: 11.2 nM and 23.4 nM. Turning to “GGGUACAUCGGAGGAUAUCAUGUAAAGACAUGAGGAUCACCCAUGUCGAUGGAGACAUCGGAGAUUGAGAAGGCCGAUGUACCG”, the “apparent Kd” value reads like this: under setting [3], 26.4 nM; under setting [4], 6.19 nM.
